# Published values from different studies.
# CDK9: Cyclin-dependent kinase 9 (CDK9, Homo sapiens, UniProt P50750)
# CDK1: Cyclin-dependent kinase 1 (CDK1, Homo sapiens, UniProt P06493)
Compound,target,test,test system,conditions,quantity,result
CCCCC(=O)Nc1ccc(-c2ccc3ncn(CCC)c(=O)c3c2)cn1,"Ankyrin repeat and protein kinase domain-containing protein 1 (ANKK1, Homo sapiens, UniProt Q8NFD2)","binding, competition with immobilised ligand",,0.5 µM,remaining binding,100%
Cc1cc2c(C(N)=O)c(N)n(-c3c(C)ccc(O)c3C)c2nc1C,"Proto-oncogene tyrosine-protein kinase Src (SRC, Homo sapiens, UniProt P12931)","enzyme activity, inhibitor, TR-FRET",,1.524 nM,inhibition,20.4%
CCN(CC)CCNC(=O)c1ccc(NCN2C(=O)NC(c3ccccc3)(c3ccccc3)C2=O)cc1,"Mitogen-activated protein kinase 3 (MAPK3, Homo sapiens, UniProt P27361)","enzyme activity, inhibitor, ADP detection",,10 µM,inhibition,43.6%
NC/C(=C\F)COc1cccc(Cn2c(=S)[nH]c(=O)c3[nH]cnc32)c1,"Myeloperoxidase (Mus musculus, UniProt P11247)","enzyme activity, inhibitor",,0.25 µM,remaining activity,9.08%
CC(C)(C)c1cnc(CSc2cnc(NC(=O)C3CCN(C(=O)CCCCCCN4Cc5cc6c(cc5C4)C(=O)N(C4CCC(=O)NC4=O)C6=O)CC3)s2)o1 (stereo not shown),CDK9,"protein level, degrader, western blot",TC-71,25 nM,inhibition,95.8%
C[C@H]1CN(CC2CCN(c3ccc(C4CCC(=O)NC4=O)cc3F)CC2)CC[C@H]1NS(=O)(=O)c1ccc(Nc2ncc(C(F)(F)F)c(N3CCC[C@](C)(O)C3)n2)c(F)c1 (stereo partly shown),CDK1,"protein level, degrader, western blot",TOV21G,,Dmax,40%
Cc1cc(O)c(-c2ccc([C@@H](C)CN(C)C)cc2)c2c1[nH]c(=O)c1sccc12,"Dual specificity mitogen-activated protein kinase kinase 7 (MAP2K7, Homo sapiens, UniProt O14733)","enzyme activity, inhibitor",,0.1 µM,inhibition,4.47%
C[C@]1(O)CCCN(c2nc(Nc3ccc(S(=O)(=O)N[C@H]4CC[C@H](CN5CCN(c6ccc(C7CCC(=O)NC7=O)c(F)c6)CC5)CC4)cc3F)ncc2C(F)(F)F)C1 (stereo partly shown),CDK1,"protein level, degrader, western blot",TOV21G,,Dmax,73%
COc1ccc2oc(-c3ccc4nc(N)oc4c3)c/c(=N\c3ccccc3NC(=O)CCN)c2c1,"5'-AMP-activated protein kinase catalytic subunit alpha-2 (PRKAA2, Homo sapiens, UniProt P54646)",binding,,1 µM,remaining binding,103%
CC(C)(C)c1cnc(CSc2cnc(NC(=O)C3CCN(C(=O)CCCCCCCCCN4Cc5cc6c(cc5C4)C(=O)N(C4CCC(=O)NC4=O)C6=O)CC3)s2)o1 (stereo not shown),CDK9,"protein level, degrader, western blot",TC-71,25 nM,inhibition,91.8%
C1=C/COCc2cc(ccc2OCCN2CCCC2)Nc2nccc(n2)-c2cccc(c2)COC/1,"Tyrosine-protein kinase Mer (MERTK, Homo sapiens, UniProt Q12866)",binding,,0.1 µM,remaining binding,80%
C#Cc1cc(-c2cc(Nc3nc(N[C@@H](C)c4ccc(F)cn4)ncc3Cl)n[nH]2)ccc1C=O,"Serine/threonine-protein kinase Sgk2 (SGK2, Homo sapiens, UniProt Q9HBY8)","enzyme activity, inhibitor",,0.2 µM,inhibition,4.48%
C[C@H]1CN(c2ccc(C3CCC(=O)NC3=O)cc2F)CCN1CC12CCC(NS(=O)(=O)c3ccc(Nc4ncc(C(F)(F)F)c(N5CCC[C@](C)(O)C5)n4)c(F)c3)(CC1)CO2 (stereo partly shown),CDK1,"protein level, degrader, western blot",TOV21G,,Dmax,32%
